We go through eleven compounds from ChEMBL document CHEMBL1125590, “Purine and 1-deazapurine ribonucleosides and deoxyribonucleosides: synthesis and biological activity” (J Med Chem, 1991).

Test [1] deals with L1210. The test can be described thus: Compound was tested for its antitumor activity to inhibit 50% of tumor cell growth in mouse leukemia L1210 cell lines. Format: functional. The following applies: read-out: ID50 (the source's name). The method, boiled down: (§1)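 L1210 and P388 murine leukemia cells were kept in RPMI 1640 with 10% fetal calf serum, penicillin and streptomycin, plus 1 mM β-mercaptoethanol added at 1% (L1210) or 2% (P388). Stocks were 1 mg/mL in 5% DMSO, diluted in water (0.5% DMSO at the top dose). Cells were plated at 3×10^4/mL and treated immediately for 72 h, then Coulter-counted as % of control; IC50 was taken from concentration–response curves.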

The test system of test [2] is P388. The experiment in a line: Compound was tested for its antitumor activity to inhibit 50% of tumor cell growth in mouse leukemia P388 cell lines. Format: functional. To be noted: read-out: ID50 (the source's name). In a few lines:
as §1

In test [3] the target is T1, Adenosine deaminase (Bos taurus, UniProt P56658).
T1 sequence (P56658 whole entry): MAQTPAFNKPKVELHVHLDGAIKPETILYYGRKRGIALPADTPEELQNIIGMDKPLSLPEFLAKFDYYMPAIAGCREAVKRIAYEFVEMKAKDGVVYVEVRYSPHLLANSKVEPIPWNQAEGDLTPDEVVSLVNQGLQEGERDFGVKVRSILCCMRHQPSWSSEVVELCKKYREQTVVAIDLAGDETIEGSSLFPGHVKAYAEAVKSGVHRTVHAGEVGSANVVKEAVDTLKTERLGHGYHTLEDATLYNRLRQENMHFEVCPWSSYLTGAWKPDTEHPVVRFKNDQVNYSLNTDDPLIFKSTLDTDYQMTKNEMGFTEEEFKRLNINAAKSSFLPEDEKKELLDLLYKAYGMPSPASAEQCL
The experiment in a line: Compound was tested for the inhibition of Adenosine deaminase from calf intestine.

Test [4] concerns the target T1, Adenosine deaminase. The experiment in a line: Compound was tested for the inhibition of Adenosine deaminase from calf intestine; NA indicates not active.

`OC[C@H]1O[C@@H](n2cnc3c(NO)ccnc32)C[C@@H]1O`: the IC50 in test [1] is above 100 µM; in test [2] it was 67.6 µM. Besides, the Ki (usually the dissociation constant of the complex between target and ligand, obtained from inhibition or displacement) in test [3] came to 0.27 µM.
As to `OC[C@H]1O[C@@H](n2cnc3/c(=N\O)[nH]cnc32)[C@H](O)[C@@H]1O`, the IC50 amounted to 3.1 µM in test [1] and 1.6 µM in test [2].
In the case of `OC[C@H]1OC(n2cnc3c(NO)cc(Cl)nc32)[C@H](O)[C@@H]1O` (stereo partly specified), the IC50 in test [1] was determined as 91 µM; in test [2] it was 60 µM. The Ki in test [3] is 69 µM.
On to `O=[N+]([O-])c1cc(Cl)nc2c1ncn2C1O[C@H](CO)[C@@H](O)[C@H]1O` (stereo partly specified), for which the results for the IC50 in test [1] and in test [2] were 0.9 µM and 1.5 µM, respectively. Also, in test [4], the Ki result was “Not Active”.
For the compound `Nc1ncnc2c1ncn2[C@@H]1O[C@H](CO)[C@@H](O)[C@@H]1O` [VIDARABINE], the IC50 in test [1] worked out at 21.7 µM; in test [2], 16.8 µM.
For the compound `O=[N+]([O-])c1ccnc2c1ncn2[C@H]1C[C@H](O)[C@@H](CO)O1`, the IC50 in test [1] is 14.9 µM; in test [2], 20.6 µM. In addition, the Ki entry in test [4] is “Not Active”.
On the same counts, the results for `OC[C@H]1OC(n2cnc3c(NO)nc(Cl)nc32)[C@H](O)[C@@H]1O` (stereo partly specified) are 94.4 µM, 75.5 µM and “Not Active”.
As for `Cc1ccc(C(=O)OC[C@H]2O[C@@H](n3cnc4c(NO)ccnc43)C[C@@H]2OC(=O)c2ccc(C)cc2)cc1`, the IC50 in test [1] turned out to be 22.5 µM; in test [2], 16.9 µM. Moreover, in test [3], the affinity, expressed as Ki, was 5.3 µM.
Turning to `Cc1ccc(C(=O)OC[C@H]2O[C@@H](n3cnc4c(NO)nc(Cl)nc43)C[C@@H]2OC(=O)c2ccc(C)cc2)cc1`, the IC50 in test [1] amounted to 4.9 µM; in test [2] it was 10.4 µM. Moreover, in test [4], the Ki entry was “Not Active”.
On to `Cc1ccc(C(=O)OC[C@H]2O[C@@H](n3cnc4c(NO)cc(Cl)nc43)C[C@@H]2OC(=O)c2ccc(C)cc2)cc1`, for which the values for the IC50 in test [1] and in test [2] were 4.8 µM and 4.3 µM, respectively. Further, in test [4], the Ki entry is “Not Active”.
Take `OC[C@H]1O[C@@H](n2cnc3c(NO)ccnc32)[C@H](O)[C@@H]1O`: the IC50 in test [1] worked out at 5.3 µM; in test [2], 4.9 µM. The same compound showed a Ki in test [3] of 1.2 µM.
